Data as given in ChEMBL document CHEMBL4028894, “Identification of a New Pyrazolo[1,5-a]quinazoline Ligand Highly Affine to γ-Aminobutyric Type A (GABAA) Receptor Subtype with Anxiolytic-Like and Antihyperalgesic Activity” (J Med Chem, 2017).

Columns and labels:
Bos taurus = organism: Bos taurus; assay: Displacement of [3H]Ro15-1788 from GABAA receptor in bovine cerebral cortex membranes at 10 uM after 90 mins by liquid scintillation counting method relative to control; format: cell membranes; settings: Membrane
In short: (§1)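 Bovine cerebral cortex membranes in 50 mM tris-citrate pH 7.4, with displacement of specific [3H]flumazenil binding. Single-point screen at 10 μM gives % inhibition. Where inhibition exceeds 80%, at least six concentrations tested and Ki derived by iterative curve fitting and the Cheng-Prusoff equation. Five experiments, each in triplicate; mean ± SEM.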

[1] = Displacement of [3H]Ro15-1788 from GABAA receptor in bovine cerebral cortex membranes after 90 mins by liquid scintillation counting method; format: cell membranes, Bos taurus, Membrane; in short: as §1
Mus musculus [2] = assay: Reversal of scopolamine-induced amnesic effect in Swiss albino mouse assessed as retention session latency time at 30 mg/kg, po administered 30 mins followed by establishment of training session and immediate addition of scopolamine post session by passive-avoidance test (reference value: 46.3 +/- 7.5 secs); format: functional
In short: (§2)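 Male Swiss albino mice, 8 per group, step-through passive avoidance. Compound given p.o. in 1% carboxymethylcellulose 30 min before training. Scopolamine 1.5 mg/kg in saline given i.p. immediately after training. Punishment on entering the dark compartment is a fall into 10 °C water. Latencies measured at training and at retention 24 h later (max 120 s).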

Mus musculus [3] = assay: Effect on motor coordination in Swiss albino mouse at 30 mg/kg, po measured over 30 secs at 15 to 60 mins post drug administration by rota rod test; format: ADME, organism-based; settings: in vivo
In short: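 Male Swiss albino mice, 8 per group. Oral dose in 1% carboxymethylcellulose. Rota rod turning at 16 r.p.m. Falls from the rod counted over 30 s, measured before dosing and every 15 min up to 60 min after.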

Mus musculus [4] = assay: Effect on licking latency time in Swiss albino mouse at 30 mg/kg, po after 30 mins by hot plate test (reference value: 18.8 +/- 1.2 secs); format: ADME, organism-based; settings: in vivo, 0.5 h
Mus musculus [5] = assay: Effect on licking latency time in Swiss albino mouse at 30 mg/kg, po after 15 mins by hot plate test (reference value: 18.3 +/- 1.1 secs); format: ADME, organism-based; settings: in vivo, 0.25 h
Rattus norvegicus [6] = assay: Antihyperalgesic activity in Sprague-Dawley rat peripheral mononeuropathy model assessed as ipsilateral paw pressure at 30 mg/kg, po after 15 mins by analgesimeter (33.7 +/- 3.2 g); format: functional
Mus musculus [7] = assay: Effect on licking latency time in Swiss albino mouse at 30 mg/kg, po after 60 mins by hot plate test (reference value: 17.9 +/- 1.1 secs); format: ADME, organism-based; settings: in vivo, 1 h
Mus musculus [8] = assay: Anxiolytic-like activity in Swiss albino mouse assessed as persistent time in light box at 30 mg/kg, po administered 30 mins prior to testing in presence of GABAA receptor antagonist flumazenil by light dark box test (131.9 +/- 6.5 secs); format: functional
Mus musculus [9] = assay: Antihyperalgesic activity in streptozotocin-induced Swiss albino mouse hyperalgesia model assessed as licking latency time at 30 mg/kg, po after 45 mins by hot plate test (reference value: 10.9 +/- 0.8 secs); format: functional
Mus musculus [10] = assay: Amnesic effect in Swiss albino mouse assessed as training session latency time at 30 mg/kg, po administered 30 mins prior to testing by passive-avoidance test (reference value: 14.1 +/- 3.4 secs); format: ADME, organism-based; settings: in vivo
NSC = assay: Cytotoxicity against human H9-derived neural stem cells assessed as effect on cell viability at 1 to 1000 nM after 72 hrs by MTS assay; format: cell-based; settings: 1 µM
In short: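 Neural stem cells derived from H9 were grown on polyornithine/laminin and differentiated for 7 days in serum-free Neurobasal with 2% B-27, 2 mM L-glutamine and 5 μM retinoic acid. Cells then exposed 72 h to 1 nM-1 μM compound. MTS absorbance read at 490, background subtracted, expressed as % of untreated cells. Three independent experiments, each in triplicate.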

Rattus norvegicus [11] = assay: Effect on pain threshold in contralateral paw in Sprague-Dawley rat peripheral mononeuropathy model at 30 mg/kg, po; format: ADME, organism-based; settings: in vivo
Rattus norvegicus [12] = assay: Antihyperalgesic activity in Sprague-Dawley rat peripheral mononeuropathy model assessed as ipsilateral paw pressure at 30 mg/kg, po after 30 mins by analgesimeter (41.7 +/- 3.6 g); format: functional
Mus musculus [13] = assay: Amnesic effect in Swiss albino mouse assessed as retention session latency time at 30 mg/kg, po administered 30 mins prior to testing by passive-avoidance test (reference value: 98.4 +/- 8.8 secs); format: ADME, organism-based; settings: in vivo
Mus musculus [14] = assay: Anticonvulsant activity in Swiss albino mouse assessed as protection against subcutaneous pentylenetetrazole-induced seizures at 10 mg/kg, po administered 30 mins followed by pentylenetetrazole challenge measured over 30 mins relative to control; format: functional
In short: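 Male Swiss albino mice (23-30 g), 6 per group. Test drug suspended in 1% carboxymethylcellulose, given orally 30 min before PTZ 90 mg/kg s.c. (saline). Clonic generalized convulsions recorded over 30 min. Result expressed as % protection versus vehicle-treated animals (0% protection).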

Mus musculus [15] = assay: Antihyperalgesic activity in streptozotocin-induced Swiss albino mouse hyperalgesia model assessed as licking latency time at 30 mg/kg, po after 15 mins by hot plate test (reference value: 9.4 +/- 1.1 secs); format: functional
Rattus norvegicus [16] = assay: Antihyperalgesic activity in Sprague-Dawley rat peripheral mononeuropathy model assessed as ipsilateral paw pressure at 10 mg/kg, po after 45 mins by analgesimeter (36.9 +/- 3.8 g); format: functional
Rattus norvegicus [17] = assay: Antihyperalgesic activity in Sprague-Dawley rat peripheral mononeuropathy model assessed as ipsilateral paw pressure at 30 mg/kg, po after 45 mins by analgesimeter (36.9 +/- 3.8 g); format: functional
Mus musculus [18] = assay: Reversal of scopolamine-induced amnesic effect in Swiss albino mouse assessed as retention session latency time at 10 mg/kg, po administered 30 mins followed by establishment of training session and immediate addition of scopolamine post session by passive-avoidance test (reference value: 46.3 +/- 7.5 secs); format: functional; in short: as §2
Mus musculus [19] = assay: Anxiolytic-like activity in Swiss albino mouse assessed as persistent time in light box at 30 mg/kg, po administered 30 mins prior to testing by light dark box test (131.9 +/- 6.5 secs); format: functional
Mus musculus [20] = assay: Antihyperalgesic activity in streptozotocin-induced Swiss albino mouse hyperalgesia model assessed as licking latency time at 30 mg/kg, po after 60 mins by hot plate test (reference value: 9.6 +/- 0.9 secs); format: functional
Mus musculus [21] = assay: Anxiolytic-like activity in Swiss albino mouse assessed as persistent time in light box at 1 mg/kg, po administered 30 mins prior to testing by light dark box test (131.9 +/- 6.5 secs); format: functional
Mus musculus [22] = assay: Anxiolytic-like activity in Swiss albino mouse assessed as persistent time in light box at 10 mg/kg, po administered 30 mins prior to testing by light dark box test (131.9 +/- 6.5 secs); format: functional
Mus musculus [23] = assay: Anticonvulsant activity in Swiss albino mouse assessed as protection against subcutaneous pentylenetetrazole-induced seizures at 30 mg/kg, po administered 30 mins followed by pentylenetetrazole challenge measured over 30 mins relative to control; format: functional
In short: (§3)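 Male Swiss albino mice, 6 per group. Compound given p.o. in 1% carboxymethylcellulose. Pentylenetetrazole 90 mg/kg in saline given s.c. 30 min later. Occurrence of clonic generalized convulsions noted over 30 min. Result expressed as % protection, with the vehicle group taken as 0%.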

Rattus norvegicus [24] = assay: Antihyperalgesic activity in Sprague-Dawley rat peripheral mononeuropathy model assessed as ipsilateral paw pressure at 10 mg/kg, po after 30 mins by analgesimeter (41.7 +/- 3.6 g); format: functional
Mus musculus [25] = assay: Effect on explorative activity in Swiss albino mouse at 30 mg/kg, po measured over 5 mins by […] test; format: ADME, organism-based; settings: in vivo
In short: (§4)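 Male Swiss albino mice, 8 per group, hole-board: a 40 cm square with 16 holes. Compound given 30 min before the test. Each mouse explores freely for 5 min. Photobeam counts across quadrants give locomotor activity; photocells in the holes give the number of hole inspections.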

Mus musculus [26] = assay: Anticonvulsant activity in Swiss albino mouse assessed as protection against subcutaneous pentylenetetrazole-induced seizures at 100 mg/kg, po administered 30 mins followed by pentylenetetrazole challenge measured over 30 mins relative to control; format: functional; in short: as §3
Mus musculus [27] = assay: Reversal of scopolamine-induced amnesic effect in Swiss albino mouse assessed as training session latency time at 30 mg/kg, po administered 30 mins followed by establishment of training session and immediate addition of scopolamine post session by passive-avoidance test (reference value: 15.9 +/- 3 secs); format: functional; in short: as §2
Rattus norvegicus [28] = assay: Antihyperalgesic activity in Sprague-Dawley rat peripheral mononeuropathy model assessed as ipsilateral paw pressure at 10 mg/kg, po after 15 mins by analgesimeter (33.7 +/- 3.2 g); format: functional
Mus musculus [29] = assay: Antihyperalgesic activity in streptozotocin-induced Swiss albino mouse hyperalgesia model assessed as licking latency time at 30 mg/kg, po after 30 mins by hot plate test (reference value: 10.2 +/- 0.8 secs); format: functional
Mus musculus [30] = assay: Effect on spontaneous motility in Swiss albino mouse at 30 mg/kg, po measured over 5 mins by […] test; format: ADME, organism-based; settings: in vivo; in short: as §4
Mus musculus [31] = assay: Reversal of scopolamine-induced amnesic effect in Swiss albino mouse assessed as training session latency time at 10 mg/kg, po administered 30 mins followed by establishment of training session and immediate addition of scopolamine post session by passive-avoidance test (reference value: 15.9 +/- 3 secs); format: functional; in short: as §2
Mus musculus [32] = assay: Effect on licking latency time in Swiss albino mouse at 30 mg/kg, po after 45 mins by hot plate test (reference value: 18 +/- 0.9 secs); format: ADME, organism-based; settings: in vivo, 0.75 h
Mus musculus [33] = assay: Anxiolytic-like activity in Swiss albino mouse assessed as persistent time in light box at 100 mg/kg, ip administered 40 mins prior to testing by light dark box test (131.9 +/- 6.5 secs); format: functional

COc1ccc2cnc3c(C(=O)OCc4ccco4)cnn3c2c1
inhibition (Bos taurus): > 80% | Ki [1]: 15.2 nM

COc1ccc2cnc3c(C(=O)OCc4cccs4)cnn3c2c1
inhibition (Bos taurus): > 80% | Ki [1]: 16.7 nM

COc1ccc2cnc3c(C(=O)OCc4ccccc4OC)cnn3c2c1
Time (Mus musculus [2]): 60.4 s | Activity (Mus musculus [3]): Non-Toxic | Time (Mus musculus [4]): 17.2 s | Time (Mus musculus [5]): 17.3 s | Activity (Rattus norvegicus [6]): 52.4 g | Time (Mus musculus [7]): 17.5 s | Time (Mus musculus [8]): 136.4 s | Time (Mus musculus [9]): 13.1 s | Time (Mus musculus [10]): 16.5 s | Activity (NSC): Non-Toxic | inhibition (Bos taurus): > 80% | Activity (Rattus norvegicus [11]): Non-Toxic | Activity (Rattus norvegicus [12]): 41.7 g | Time (Mus musculus [13]): 105.6 s | Activity (Mus musculus [14]): 0% | Time (Mus musculus [15]): 16.6 s | Activity (Rattus norvegicus [16]): 36.9 g | Activity (Rattus norvegicus [17]): 35.9 g | Time (Mus musculus [18]): 53.1 s | Time (Mus musculus [19]): 165.7 s | Time (Mus musculus [20]): 11.2 s | Time (Mus musculus [21]): 133.1 s | Time (Mus musculus [22]): 169.6 s | Activity (Mus musculus [23]): 10% | Activity (Rattus norvegicus [24]): 41.7 g | Activity (Mus musculus [25]): Non-Toxic | Activity (Mus musculus [26]): 10% | Time (Mus musculus [27]): 17.52 s | Activity (Rattus norvegicus [28]): 39.8 g | Time (Mus musculus [29]): 15.5 s | Ki [1]: 0.27 nM | Activity (Mus musculus [30]): Non-Toxic | Time (Mus musculus [31]): 17.5 s | Time (Mus musculus [32]): 18.4 s

CCOC(=O)c1cnn2c1[nH]c(=O)c1ccc(OC)cc12
inhibition (Bos taurus): 2%

CCOC(=O)c1cnn2c1ncc1ccc(OC)cc12
inhibition (Bos taurus): > 80% | Ki [1]: 102 nM

COCCOc1ccc2cnc3c(C#N)cnn3c2c1
inhibition (Bos taurus): 53%

CCOC(=O)c1cnn2c1NCc1ccc(OC)cc1-2
inhibition (Bos taurus): > 80% | Ki [1]: 376 nM

COc1ccc2cnc3c(C(=O)OC(C)C)cnn3c2c1
inhibition (Bos taurus): > 80% | Ki [1]: 97.4 nM

CCOC(=O)c1ncn2c1CN(C)C(=O)c1cc(F)ccc1-2 [FLUMAZENIL]
Time (Mus musculus [33]): 127.5 s

COc1ccc2cnc3c(C#N)cnn3c2c1
inhibition (Bos taurus): > 80% | Ki [1]: 378 nM

O=C(OCc1cccs1)c1cnn2c1ncc1ccccc12
inhibition (Bos taurus): > 80% | Ki [1]: 13.2 nM

COc1ccc2cnc3c(C(=O)OCc4ccccc4)cnn3c2c1
inhibition (Bos taurus): > 80% | Ki [1]: 19 nM

O=C(OCc1ccccc1)c1cnn2c1ncc1ccccc12
inhibition (Bos taurus): > 80% | Ki [1]: 25.9 nM

COc1ccc2c(c1)-n1ncc(C(=O)OCc3ccccc3OC)c1NC2
inhibition (Bos taurus): > 80% | Ki [1]: 16 nM

COc1ccccc1COC(=O)c1cnn2c1ncc1ccccc12
inhibition (Bos taurus): > 80% | Ki [1]: 3.16 nM

COc1ccc2c(c1)-n1ncc(C(=O)OCc3ccccc3)c1NC2
inhibition (Bos taurus): > 80% | Ki [1]: 34 nM

N#Cc1cnn2c1ncc1ccccc12
inhibition (Bos taurus): 27%

CCOC(=O)c1cnn2c1ncc1ccccc12
inhibition (Bos taurus): > 80% | Ki [1]: 529 to 835 nM

CN1C(=O)CN=C(c2ccccc2)c2cc(Cl)ccc21 [DIAZEPAM]
Activity (Mus musculus [14]): 100% | Time (Mus musculus [22]): 165.6 s | Ki [1]: 12.3 nM
